Experimental data published in ChEMBL document CHEMBL4765333, “Novel NO-releasing scopoletin derivatives induce cell death via mitochondrial apoptosis pathway and cell cycle arrest” (Eur J Med Chem, 2020).
Calls of active or inactive are those of the source. The calls are words filed in the database; no cut-off is given here.

How the values were obtained:
[1] = Induction of intracellular reactive oxygen species generation in human MDA-MB-231 cells assessed as proportion of FL1-H negative cells at 2 uM pretreated with ROS scavenger, NAC for 2 hrs prior to incubation with compound and measured after 24 hrs by DCFH-DA staining based flow cytometry analysis (reference value: 52.2%); assay type: functional, MDA-MB-23
MDA-MB-231 [2] = assay: Antiproliferative activity against human MDA-MB-231 cells assessed as inhibition of cell proliferation rate at 4 uM pretreated with 40 uM NO scavenger, hemoglobin for 2 hrs followed by addition of compound and measured after 48 hrs by MTT assay; assay type: functional
How it was run: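 MDA-MB-231 cells pretreated 2 h with the NO scavenger hemoglobin (2.5, 5, 10, 20, 40 µM), then given compound at 4 µM for a further 48 h. Inhibition rate read by MTT assay; mean ± SD, n = 3.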

MDA-MB-231 [3] = assay: Induction of cell cycle arrest in human MDA-MB-231 cells assessed as accumulation at G2/M phase at 2 uM measured after 24 hrs by propidium iodide staining based flow cytometric method (reference value: 18.55%); assay type: functional
MDA-MB-231 [4] = assay: Induction of mitochondrial membrane potential depolarization in human MDA-MB-231 cells assessed as proportion of cells with depolarized MMP at 1 uM incubated for 18 hrs by JC-1 staining based flow cytometry (reference value: 0.72%); assay type: functional
[5] = Induction of intracellular reactive oxygen species generation in human MDA-MB-231 cells assessed as proportion of FL1-H negative cells at 1 uM measured after 24 hrs by DCFH-DA staining based flow cytometry analysis (reference value: 52.2%); assay type: functional, MDA-MB-23
MDA-MB-23 [6] = assay: Induction of mitochondrial membrane potential depolarization in human MDA-MB-231 cells incubated for 18 hrs by JC-1 staining based flow cytometry; assay type: functional, cell-based; conditions: dose 1-2 µM
MCF7 = assay: Anticancer activity against human MCF7 cells assessed as inhibition of cell proliferation measured after 48 hrs by MTT assay; assay type: functional, cell-based; conditions: MCF7, 48 h
How it was run: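 Cells seeded at ~5,000/well, grown 24 h to partial monolayer, then exposed 48 h at 37°C, 5% CO2 to 0.5, 1, 2, 4, 10 and 20 µM (DMSO ≤0.1%). MTT final 0.5 mg/ml for 4 h, formazan dissolved in DMSO, A570. Survival expressed as % of untreated control; IC50 from dose-response curves; three independent experiments. MDA-MB-231, MCF-7, HepG2 in DMEM; A549 and LO-2 in RPMI-1640; 10% FBS.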

MDA-MB-231 [7] = assay: Induction of cell cycle arrest in human MDA-MB-231 cells assessed as accumulation at G0/G1 phase at 2 uM measured after 24 hrs by propidium iodide staining based flow cytometric method (reference value: 45.71%); assay type: functional
[8] = Induction of intracellular reactive oxygen species generation in human MDA-MB-231 cells assessed as proportion of FL1-H negative cells at 1.5 uM measured after 24 hrs by DCFH-DA staining based flow cytometry analysis (reference value: 52.2%); assay type: functional, MDA-MB-23
MDA-MB-231 [9] = assay: Induction of apoptosis in human MDA-MB-231 cells assessed as up-regulation of Bax expression at 1.5 to 6 uM measured after 8 hrs by Western blot analysis; assay type: functional, cell-based; conditions: dose 1.5-6 µM
How it was run: (§1)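 MDA-MB-231 cells (8×10^5 per 60 mm dish) attached 24 h, then exposed 8 h to 1.5, 3 or 6 µM, DMSO as control. Lysates quantified by BCA; 30 µg protein run on 4–20% SDS-PAGE, transferred to PVDF, probed for Bcl-2, Bax, Bad, cleaved caspase-9, cleaved caspase-3 and PARP, with ECL detection. Densitometric relative levels; three experiments.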

MDA-MB-231 [10] = assay: Induction of apoptosis in human MDA-MB-231 cells assessed as early apoptotic cells at 3 uM after 24 hrs by Annexin V/propidium iodide based flow cytometric analysis (reference value: 0.94%); assay type: functional
How it was run: (§2)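 MDA-MB-231 cells (2×10^5/well) attached 24 h, then treated 24 h with 1, 1.5, 2 or 3 µM, DMSO as control. Cells harvested, PBS-washed, resuspended in binding buffer, stained with Annexin V and PI for 30 min at 37°C in the dark, and analysed by flow cytometry for quadrant percentages; three experiments.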

MDA-MB-231 [11] = assay: Induction of mitochondrial membrane potential depolarization in human MDA-MB-231 cells assessed as proportion of cells with depolarized MMP at 1.5 uM incubated for 18 hrs by JC-1 staining based flow cytometry (reference value: 0.72%); assay type: functional
MDA-MB-231 [12] = assay: Induction of apoptosis in human MDA-MB-231 cells assessed as late apoptotic cells at 1.5 uM after 24 hrs by Annexin V/propidium iodide based flow cytometric analysis (reference value: 0.038%); assay type: functional; how it was run: as §2
MDA-MB-231 [13] = assay: Induction of apoptosis in human MDA-MB-231 cells assessed as viable cells at 3 uM after 24 hrs by Annexin V/propidium iodide based flow cytometric analysis (reference value: 99%); assay type: functional; conditions: read-out: Activity; how it was run: as §2
MDA-MB-231 [14] = assay: Induction of cell cycle arrest in human MDA-MB-231 cells assessed as accumulation at G0/G1 phase at 1 uM measured after 24 hrs by propidium iodide staining based flow cytometric method (reference value: 45.71%); assay type: functional
MDA-MB-23 [15] = assay: Inhibition of colony formation in human MDA-MB-231 cells incubated for 24 hrs followed by culturing in fresh medium for 10 days by crystal violet staining based assay; assay type: functional, cell-based; conditions: dose 0.25-1 µM
How it was run: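 MDA-MB-231 seeded at 1.5×10^3 cells/well, 24 h attachment, then 24 h exposure to compound (0.25, 0.5, 1 µM) or DMSO; fresh medium for a further 10 days. Fixed in 4% paraformaldehyde 0.5 h at 4°C, crystal violet stained, dye dissolved in DMSO and absorbance read at 590 nm; performed three times.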

MDA-MB-231 [16] = assay: Induction of cell cycle arrest in human MDA-MB-231 cells assessed as accumulation at G2/M phase at 1 uM measured after 24 hrs by propidium iodide staining based flow cytometric method (reference value: 18.55%); assay type: functional
MDA-MB-231 [17] = assay: Induction of cell cycle arrest in human MDA-MB-231 cells assessed as accumulation at G0/G1 phase at 1.5 uM measured after 24 hrs by propidium iodide staining based flow cytometric method (reference value: 45.71%); assay type: functional
MDA-MB-231 [18] = assay: Antiproliferative activity in human MDA-MB-231 cells assessed as inhibition of cell viability at 1.5 to 3 uM pretreated with 10 uM necroptosis inhibitor, necrostatin-1 followed by addition of compound and measured after 48 hrs by MTT assay; assay type: functional, cell-based; conditions: dose 1.5-3 µM
How it was run: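 MDA-MB-231 cells pretreated 1 h with necrostatin-1 (10 µM) or Z-VAD-FMK (20 µM), then exposed to compound at 1.5, 2 and 3 µM for another 48 h. Inhibition rates by MTT; inhibitors alone also tested 48 h for viability. Mean ± SD, n = 3.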

MDA-MB-231 [19] = assay: Induction of mitochondrial membrane potential depolarization in human MDA-MB-231 cells assessed as proportion of cells with depolarized MMP at 2 uM incubated for 18 hrs by JC-1 staining based flow cytometry (reference value: 0.72%); assay type: functional
MDA-MB-231 [20] = assay: Induction of apoptosis in human MDA-MB-231 cells assessed as early apoptotic cells at 1.5 uM after 24 hrs by Annexin V/propidium iodide based flow cytometric analysis (reference value: 0.94%); assay type: functional; how it was run: as §2
MDA-MB-231 [21] = assay: Induction of apoptosis in human MDA-MB-231 cells assessed as up-regulation of Bad expression at 1.5 to 6 uM measured after 8 hrs by Western blot analysis; assay type: functional, cell-based; conditions: dose 1.5-6 µM; how it was run: as §1

IC50 (MCF7): 1910 nM
Compound: COc1cc2cc(N)c(=O)oc2cc1OCCCOc1no[n+]([O-])c1S(=O)(=O)c1ccccc1
Activity [1]: 49% | inhibition at 4 µM (MDA-MB-231 [2]): 39.5% | Activity (MDA-MB-231 [3]): 40.29% | Activity (MDA-MB-231 [4]): 5.4% | Activity [5]: 35% | Activity (MDA-MB-23 [6]): Dose-dependent effect | Activity (MDA-MB-231 [7]): 38.05% | Activity [8]: 17.3% | Activity (MDA-MB-231 [9]): Active | Activity (MDA-MB-231 [10]): 13.6% | Activity (MDA-MB-231 [11]): 17.7% | Activity (MDA-MB-231 [12]): 13.2% | viability at 3 µM (MDA-MB-231 [13]): 65.6% | Activity (MDA-MB-231 [14]): 43.06% | inhibition (MDA-MB-23 [15]): Dose-dependent effect | Activity (MDA-MB-231 [16]): 24.58% | Activity (MDA-MB-231 [17]): 41.85% | Activity (MDA-MB-231 [18]): inactive | Activity (MDA-MB-231 [19]): 31.5% | Activity (MDA-MB-231 [20]): 10.8% | Activity (MDA-MB-231 [21]): Active
